Laboratory results taken from ChEMBL document CHEMBL1130063, “Design and synthesis of potent antitumor 5,4'-diaminoflavone derivatives based on metabolic considerations” (J Med Chem, 1997).

What was measured:
MCF7 [1] = experiment: Growth-Inhibitory activity against MCF-7 Cells in the presence of S-9 Mix; assay type: functional, cell-based; conditions: Homo sapiens
Method in brief: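 MCF-7 cells were exposed to compound for 6 days and counted with a microcell counter. S-9 mix was in the medium at 0.125% of a 30% S-9 mix solution. That solution was made from rat liver S-9, glucose 6-phosphate, β-NADPH, 20 mM HEPES, 50 mM MgCl2, 330 mM KCl and water.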

MCF7 [2] = experiment: Growth-Inhibitory activity against MCF-7 Cells in the absence of S-9 Mix; assay type: functional, cell-based, Homo sapiens
Method in brief: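 MCF-7 cells were exposed to compound for 6 days in medium without S-9 mix, and cells were counted with a microcell counter.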

ACHN = experiment: In vitro Growth Inhibitory activity against ACHN Human kidney cancer cell line; assay type: functional, cell-based
Method in brief: (§1)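 Cells were grown with 10% FBS. Seeding per well was 3 × 10^3 for Ishikawa, 5 × 10^3 for Hep-G2, 2.5 × 10^3 for WiDr and 1.5 × 10^3 for ACHN. Exposure lasted 6 days, followed by microcell-counter cell counts.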

A-431 = experiment: In vitro Growth Inhibitory activity against A431 Human vulva cancer cell line; assay type: functional, cell-based
Method in brief: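 A431 was seeded at 1.5 × 10^3 cells/well in Dulbecco's modified Eagle's medium with FBS, treated for 6 days, and counted with a microcell counter.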

A2780 = experiment: In vitro Growth Inhibitory activity against A2780 Human ovarian cancer cell line; assay type: functional, cell-based
Method in brief: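 A2780 was seeded at 1 × 10^3 cells/well in RPMI 1640 with 5% FBS, exposed to compound for 6 days, and counted with a microcell counter.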

HepG2 = experiment: In vitro Growth Inhibitory activity against HepG2 Human liver cancer cell line; assay type: functional, cell-based; method in brief: as §1
Ishikawa = experiment: In vitro Growth Inhibitory activity against Ishikawa Human endometrial cancer cell line; assay type: functional, cell-based; method in brief: as §1
MKN-28 = experiment: In vitro Growth Inhibitory activity against MKN Human stomach cancer cell line; assay type: functional, cell-based
Method in brief: (§2)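 Cells were grown in RPMI 1640 with 10% FBS. Seeding per well was 3 × 10^3 for T-47D and OVCAR-3, and 1.5 × 10^3 for MKN-28 and PSN-1. Compound exposure lasted 6 days, and cells were counted with a microcell counter.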

MDA-MB-453 = experiment: In vitro Growth Inhibitory activity against MD-453 Human breast cancer cell line; assay type: functional, cell-based
Method in brief: (§3)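 Each cell line was treated for 6 days, and growth was read by counting cells with a microcell counter.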

MCF7 [3] = experiment: In vitro Growth Inhibitory activity against MCF-7 Human breast cancer cell line; assay type: functional, cell-based; method in brief: as §3
OVCAR-3 = experiment: In vitro Growth Inhibitory activity against OVCAR-3 Human ovarian cancer cell line; assay type: functional, cell-based; method in brief: as §2
PSN1 = experiment: In vitro Growth Inhibitory activity against PSN-1 Human pancreas cancer cell line; assay type: functional, cell-based; method in brief: as §2
SK-BR-3 = experiment: In vitro Growth Inhibitory activity against SK-BR-3 Human breast cancer cell line; assay type: functional, cell-based
Method in brief: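 SK-BR-3 was seeded at 1 × 10^4 cells/well in McCoy's 5a with 10% FBS, treated for 6 days, and counted with a microcell counter.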

T47D = experiment: In vitro Growth Inhibitory activity against T-47D Human breast cancer cell line; assay type: functional, cell-based; method in brief: as §2
WiDr = experiment: In vitro Growth Inhibitory activity against WiDr Human colon cancer cell line; assay type: functional, cell-based; method in brief: as §1

Row | SMILES | IC50 (MCF7 [1]) | IC50 (MCF7 [2]; Homo sapiens, MCF7) | other results
1 | Nc1ccc(-c2cc(=O)c3c(N)ccc(Cl)c3o2)cc1 | 250 nM | 9.8 nM | –
2 | Nc1ccc(-c2cc(=O)c3c(N)ccc(O)c3o2)cc1 | 16000 nM | 5300 nM | –
3 | Nc1ccc(-c2cc(=O)c3c(N)c(Br)cc(Br)c3o2)cc1 | – | 6300 nM | –
4 | Nc1ccc(-c2cc(=O)c3c(N)ccc(F)c3o2)cc1 | 170 nM | 6.9 nM | –
5 | COc1ccc(N)c2c(=O)cc(-c3ccc(N)cc3)oc12 | – | 21000 nM | IC50 (MCF7 [2]; mcf7): 19000 nM
6 | Nc1ccc(-c2cc(=O)c3c(N)c(F)cc(F)c3o2)cc1F | 25 nM | 1.2 nM | IC50 (ACHN): > 1000 nM; IC50 (A-431): > 1000 nM; IC50 (A2780): 1.3 nM; IC50 (HepG2): 2.8 nM; IC50 (Ishikawa): 13 nM; IC50 (MKN-28): > 1000 nM; IC50 (MDA-MB-453): > 1000 nM; IC50 (MCF7 [3]): 1.2 nM; IC50 (OVCAR-3): 14 nM; IC50 (PSN1): > 1000 nM; IC50 (SK-BR-3): 2.5 nM; IC50 (T47D): 31 nM; IC50 (WiDr): > 1000 nM
7 | Cc1ccc(N)c2c(=O)cc(-c3ccc(N)c(F)c3)oc12 | 180 nM | 15 nM | –
8 | Nc1ccc(-c2cc(=O)c3c(N)c(Cl)ccc3o2)cc1 | > 10000 nM | 3.9 nM | –
9 | Nc1ccc(-c2cc(=O)c3c(N)c(F)ccc3o2)cc1 | 130 nM | 4.4 nM | –
10 | Nc1ccc(-c2cc(=O)c3c(N)cccc3o2)cc1 | 210 nM | 7.3 nM | –
11 | Nc1ccc(-c2cc(=O)c3c(N)c(Cl)cc(Cl)c3o2)cc1 | 610 nM | 53 nM | –
12 | Nc1c(F)cc(-c2cc(=O)c3c(N)c(F)cc(F)c3o2)cc1F | 89 nM | 4 nM | –
13 | Cc1cc(C)c2oc(-c3ccc(N)c(F)c3)cc(=O)c2c1N | 110 nM | 36 nM | –
14 | Nc1ccc(-c2cc(=O)c3c(N)c(F)cc(F)c3o2)cc1 | 46 nM | 6 nM | –
